Results on two molecules are retold here after ChEMBL document CHEMBL1122517, “2-Phenylindoles. Relationship between structure, estrogen receptor affinity, and mammary tumor inhibiting activity in the rat” (1984).

Assay [1] has as its target T1, Estrogen receptor (Mus musculus) (UniProt O08537+P19785). The assay is described as follows: Uterotrophic activity in mice as uterus dry weight (mg)/body weight (g) *100 at 0.2 ug dose. The format is functional, tissue-based. The gist of the method: (§1)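 Immature 19-day-old female NMRI mice, groups of 10. Compound dose per animal in olive oil (50 µL) sc on 3 consecutive days. Mice were killed 24 h after the last injection. Uteri were Bouin-fixed 20 h, cleaned, washed with alcoholic LiCl, and dried at 100 °C for 24 h. Effect = uterine dry weight (mg)/body weight (g) ×100; mean ± SD.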

Assay [2] addresses T1, Estrogen receptor (Mus musculus). The assay is described as follows: Uterotrophic activity in mice as uterus dry weight (mg)/body weight (g) *100 at 125 ug dose. The class given is functional, tissue-based. The gist of the method: as §1
Assay [3] has the same target. Kind of assay: Uterotrophic activity in mice as uterus dry weight (mg)/body weight (g) *100 at 1 ug dose. The format is functional, tissue-based. The gist of the method:
as §1

Assay [4] shares this target. The assay is described as follows: Uterotrophic activity in mice as uterus dry weight (mg)/body weight (g) *100 at 25 ug dose. The format is functional, tissue-based. The method in brief: as §1
The target is the same in assay [5]. The assay is described as follows: Uterotrophic activity in mice as uterus dry weight (mg)/body weight (g) *100 at 5 ug dose. The format is functional, tissue-based. The method in brief:
as §1

Assay [6] is filed under the species Rattus norvegicus. Kind of assay: Change in DMBA-induced mammary carcinoma tumor area in rats at 2.0 mg dose. The format is functional. The gist of the method:
(§2)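 Female Sprague-Dawley rats got one 20 mg DMBA dose by gavage at 50 days old and were palpated twice weekly from day 30. Rats were randomized once tumor area exceeded 140 mm². Dose (per kg) was given sc in olive oil, once daily Monday to Thursday and doubled on Friday. Tumor area was taken from caliper measurements of two perpendicular axes, twice weekly. Change per animal is given as median % and range.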

The species entered for assay [7] is Rattus norvegicus. Kind of assay: Change in DMBA-induced mammary carcinoma tumor area in rats at 0.5 mg dose. The format is functional. The method in brief: as §2
The species named for assay [8] is Rattus norvegicus. The assay is described as follows: Change in body weight of DMBA-induced mammary carcinoma tumor bearing rats at 0.5 mg dose. The format is functional. The gist of the method:
(§3)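 DMBA-induced tumor-bearing Sprague-Dawley rats (20 mg DMBA by gavage at 50 days old), randomized when tumor area exceeded 140 mm². Dose per kg was given sc in olive oil, single dose daily Monday to Thursday, double dose Friday. Body weight was measured twice weekly. Read-out was % change in body weight.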

The species entered for assay [9] is Rattus norvegicus. Kind of assay: Change in body weight of DMBA-induced mammary carcinoma tumor bearing rats at 2 mg dose. The format is functional. The gist of the method:
as §3

Assay [10] is filed under the species Rattus norvegicus. Kind of assay: Change in DMBA-induced mammary carcinoma tumor area in rats at 0.5 mg dose; -100-346. The class given is functional. The method in brief:
as §2

The species entered for assay [11] is Rattus norvegicus. Kind of assay: Complete remission (%) of DMBA-induced mammary carcinoma tumors in rats at 0.5 mg dose. The class given is functional. The gist of the method: (§4)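 DMBA-induced tumors in Sprague-Dawley rats, entered when tumor area exceeded 140 mm². Dose per kg was given sc in olive oil, daily Monday to Thursday with a double dose Friday. Tumors were measured by calipers twice weekly. Tumor number was counted at the start of the test. Complete remission meant the tumor was no longer palpable. Partial remission meant reduction to ≤50% of initial size. New tumor appearance was recorded.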

The species named for assay [12] is Rattus norvegicus. Kind of assay: Complete remission (%) of DMBA-induced mammary carcinoma tumors in rats at 2 mg dose. The format is functional. The method in brief:
as §4

The species named for assay [13] is Rattus norvegicus. The assay is described as follows: Partial remission (%) of DMBA-induced mammary carcinoma tumors in rats at 2 mg dose. The class given is functional. The method in brief:
(§5)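 Female Sprague-Dawley rats, 50 days old, given a single 20 mg DMBA dose in 1 mL olive oil by gavage. Rats were palpated twice weekly from day 30, and those without tumors by day 70 were discarded. Rats were randomized once tumor area exceeded 140 mm². Drug dose was per kg in olive oil (1 mL/kg) sc, single dose Mon–Thu and double dose Fri. Tumor area (caliper, two perpendicular axes) and body weight were measured twice weekly.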

For assay [14], the species on record is Rattus norvegicus. The assay is described as follows: Percent unchanged DMBA-induced mammary carcinoma tumors in rats at 2 mg dose. The class given is functional. The gist of the method: as §5
Assay [15] is filed under the species Rattus norvegicus. Kind of assay: Percent unchanged DMBA-induced mammary carcinoma tumors in rats at 0.5 mg dose. The class given is functional. The gist of the method: as §5
Assay [16] is filed under the species Rattus norvegicus. The assay is described as follows: Percent progressive DMBA-induced mammary carcinoma tumors in rats at 0.5 mg dose. The class given is functional. The gist of the method: as §5
Assay [17] is filed under the species Rattus norvegicus. The assay is described as follows: Number of DMBA-induced mammary carcinoma tumors in rats at 0.5 mg dose. The format is functional. The gist of the method:
as §4

The species entered for assay [18] is Rattus norvegicus. Kind of assay: Number of DMBA-induced mammary carcinoma tumors in rats at 2 mg dose. The format is functional. The gist of the method:
as §4

Assay [19] is filed under the species Rattus norvegicus. Kind of assay: Formation of new DMBA-induced mammary carcinoma tumors in rats at 0.5 mg dose. The format is functional. The gist of the method: as §4
The species named for assay [20] is Rattus norvegicus. The assay is described as follows: Formation of new DMBA-induced mammary carcinoma tumors in rats at 2 mg dose. The format is functional. The method in brief:
as §4

The species named for assay [21] is Rattus norvegicus. The assay is described as follows: Percent progressive DMBA-induced mammary carcinoma tumors in rats at 2 mg dose. The format is functional. The gist of the method:
as §5

The species entered for assay [22] is Rattus norvegicus. The assay is described as follows: Partial remission (%) of DMBA-induced mammary carcinoma tumors in rats at 0.5 mg dose. The format is functional. The method in brief: as §4
Assay [23] is filed under the species Rattus norvegicus. The assay is described as follows: Change in DMBA-induced mammary carcinoma tumor area in rats at 2 mg dose. The format is functional. The method in brief: as §2
Assay [24] is filed under the species Rattus norvegicus. Kind of assay: Change in DMBA-induced mammary carcinoma tumor area in rats at 2 mg dose; -100-231. The class given is functional. The method in brief:
as §2

Assay [25] is filed under the species Rattus norvegicus. Kind of assay: Partial remission (%) of DMBA-induced mammary carcinoma tumors in rats. The class given is functional. The gist of the method:
as §4

T1 sequence (O08537 whole entry, looked up): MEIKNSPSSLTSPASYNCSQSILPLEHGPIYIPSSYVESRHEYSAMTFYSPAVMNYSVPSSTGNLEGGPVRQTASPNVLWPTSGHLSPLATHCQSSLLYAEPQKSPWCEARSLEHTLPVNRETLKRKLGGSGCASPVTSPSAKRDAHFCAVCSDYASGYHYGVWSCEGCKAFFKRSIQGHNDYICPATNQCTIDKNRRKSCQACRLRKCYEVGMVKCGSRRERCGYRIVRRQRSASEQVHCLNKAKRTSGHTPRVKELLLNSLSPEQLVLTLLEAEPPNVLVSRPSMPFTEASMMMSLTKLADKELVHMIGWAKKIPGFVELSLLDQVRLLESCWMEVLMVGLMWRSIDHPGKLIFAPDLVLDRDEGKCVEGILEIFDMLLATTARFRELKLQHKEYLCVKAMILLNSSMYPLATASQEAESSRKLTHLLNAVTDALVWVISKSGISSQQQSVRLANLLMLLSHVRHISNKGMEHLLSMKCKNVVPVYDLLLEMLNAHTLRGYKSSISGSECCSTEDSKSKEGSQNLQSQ
T1 sequence (P19785 whole entry, looked up): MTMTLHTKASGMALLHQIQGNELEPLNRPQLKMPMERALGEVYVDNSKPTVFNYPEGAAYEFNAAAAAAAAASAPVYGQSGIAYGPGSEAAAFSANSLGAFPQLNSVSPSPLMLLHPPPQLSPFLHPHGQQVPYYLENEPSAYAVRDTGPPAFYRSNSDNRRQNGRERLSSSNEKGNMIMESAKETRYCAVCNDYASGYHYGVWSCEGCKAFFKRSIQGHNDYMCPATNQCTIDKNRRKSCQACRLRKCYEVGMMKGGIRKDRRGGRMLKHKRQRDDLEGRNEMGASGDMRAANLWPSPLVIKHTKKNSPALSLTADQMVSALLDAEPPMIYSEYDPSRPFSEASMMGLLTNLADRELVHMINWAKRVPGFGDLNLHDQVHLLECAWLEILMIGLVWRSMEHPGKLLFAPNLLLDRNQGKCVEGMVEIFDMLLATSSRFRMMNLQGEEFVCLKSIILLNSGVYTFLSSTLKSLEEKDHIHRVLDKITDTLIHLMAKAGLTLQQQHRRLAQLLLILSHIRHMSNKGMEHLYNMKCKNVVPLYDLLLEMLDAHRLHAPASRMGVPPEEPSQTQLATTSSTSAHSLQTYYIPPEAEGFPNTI

Turning to `CCn1c(-c2ccc(OC(C)=O)cc2)c(C)c2ccc(OC(C)=O)cc21`, the Uterotrophic effect in [1] came to 20.8; in assay [2], 42.4; in [3], 31.6; in assay [4], 44.8; in assay [5], 41.5. Further, the figures for the “Change of tumor area” value in the assay filed under Rattus norvegicus [6], in the assay listed under Rattus norvegicus [7] and in the assay listed under Rattus norvegicus [10] were -96%, -74% and -100%, respectively. Also, the “Change of body weight” value is -15% in the assay listed under Rattus norvegicus [8] and -13% in the assay filed under Rattus norvegicus [9]. The Complete remission is reported as 65% in the assay listed under Rattus norvegicus [11] and 70% in the assay filed under Rattus norvegicus [12]. The Partial remission was found to be 23% in the assay listed under Rattus norvegicus [13] and 11% in the assay filed under Rattus norvegicus [22]. For the same molecule, the Static tumors in the assay listed under Rattus norvegicus [14] was 2%; in the assay listed under Rattus norvegicus [15], 15%. Also, the Progressed tumors in the assay filed under Rattus norvegicus [16] was found to be 9%; in the assay listed under Rattus norvegicus [21] it was 5%. The No. of tumors in the assay listed under Rattus norvegicus [17] is reported as 40; in the assay listed under Rattus norvegicus [18] it was 34. Also, the New tumors in the assay listed under Rattus norvegicus [19] and in the assay listed under Rattus norvegicus [20] was 6 throughout.

Consider `CCc1c(-c2ccc(OC(C)=O)cc2)n(CC)c2cc(OC(C)=O)ccc12`, for which the Uterotrophic effect was 25.5 in assay [1]; 44.7 in assay [2]; 36.2 in [3]; 46.4 in assay [4]; 45.6 in assay [5]. Also, the “Change of tumor area” value in the assay filed under Rattus norvegicus [23] is recorded as -95%; in the assay listed under Rattus norvegicus [24], -100%. In addition, the “Change of body weight” value in the assay listed under Rattus norvegicus [9] was -13%. The same molecule showed a Complete remission in the assay filed under Rattus norvegicus [12] of 74%. In the assay listed under Rattus norvegicus [25], the Partial remission amounted to 13%. In addition, the Static tumors in the assay listed under Rattus norvegicus [14] turned out to be 5%. In the assay filed under Rattus norvegicus [18], the No. of tumors is 36. In addition, the New tumors in the assay filed under Rattus norvegicus [20] is 3. The Progressed tumors in the assay listed under Rattus norvegicus [21] was 8%.
